Results published in ChEMBL document CHEMBL1122272, “2-haloethylating agents for cancer chemotherapy. 2-haloethyl sulfonates” (1983).
“And” between values parts separate entries of the source, which are not always exact repeats. Identical values can stand only once.

Columns and labels:
P388 [1] = assay: weight change difference (T-C) in mice against P388 leukemia at a dose(mg/kg, schedule); type: functional, Mus musculus
In short: (§1)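 P388 leukemia mice given 10⁶ cells ip on day 0 and then treated on a single day-1 or q.d. 1-9 or 1-5 schedule. Solutions or suspensions given within about 5 or 15 min of preparation. Value is average weight change on day 5 of treated mice minus that of control mice, in g.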

P388 [2] = assay: (§2) T/C ratio against P388 leukemia in mice at a dose(mg/kg, schedule (q.d.)); type: functional, Mus musculus
In short: (§3)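 Mice inoculated ip with 10⁶ P388 leukemia cells on day 0. Dosed once on day 1, or q.d. days 1-9 or 1-5. Solutions or suspensions given within about 5 min of preparation, or within 15 min where marked. Value is median/mean survival time, treated vs control, as T/C %. Dose counted toxic if day-5 mortality >3 of 6, T/C <85%, or weight-change difference beyond -4 g.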

P388 [3] = assay: T/C ratio against P388 leukemia in mice at a dose(mg/kg, schedule (q.d.).; type: functional, organism-based; conditions: Mus musculus; in short: as §3
P388 [4] = assay: Weight change in mice against P388 leukemia; type: functional, Mus musculus; in short: as §1
P388 [5] = assay: as §2; type: functional, Mus musculus; in short: as §3; remark: listed apart in the source
P388 [6] = assay: as §2; type: functional, Mus musculus; in short: as §3; remark: listed apart in the source
P388 [7] = assay: T/C ratio against P388 leukemia in mice dose(mg/kg, schedule (q.d.)); type: functional, Mus musculus; in short: as §3
P388 [8] = assay: T/C ratio against P388 leukemia in mice at a dose(mg/kg, schedule); type: functional, Mus musculus; in short: as §3
P388 [9] = assay: as §2; type: functional, Mus musculus; in short: as §3; remark: listed apart in the source

| SMILES | T/C (P388 [2]) | T/C (P388 [3]) | Weight change difference (P388 [4]) | also measured |
| --- | --- | --- | --- | --- |
| O=S(=O)(CBr)OCCCl | 165% and 200% and 159% and 128% and 120% | – | – | Weight change difference (P388 [1]): -0.2 g |
| CS(=O)(=O)OCCBr | 116% and 114% | Toxic | – | – |
| O=S(=O)(CCl)OCCF | 117% and 102% | Toxic | -2.1 g and -0.8 g | – |
| C=C(Br)S(=O)(=O)OCCCl | 100% and 104% | Toxic | -2.8 g and -1.4 g | – |
| CCS(=O)(=O)OCCCl | 116% and 104% | – | – | – |
| O=S(=O)(CI)OCCCl | 93% | Toxic | -0.1 g | T/C (P388 [5]): 110% |
| O=S(=O)(OCCF)c1cc(Cl)c(Cl)cc1Cl | 113% and 98% | Toxic | – | – |
| CS(=O)(=O)OCCF | 89% and 103% and 111% and 100% | Toxic | – | – |
| CS(=O)(=O)OCCCl | 134% and 133% | Toxic | -1.6 g and -0.8 g | Weight change difference (P388 [1]): -1.2 g and -2.2 g and -0.9 g; T/C (P388 [6]): 102%; T/C (P388 [7]): 108%; T/C (P388 [8]): 110% |
| N#CCS(=O)(=O)OCCCl | 151% and 144% and 126% | – | -1.5 g and -2.1 g and -1.1 g | – |
| COc1ccc(S(=O)(=O)OCCCl)cc1 | 100% | – | 0 g | – |
| O=[N+]([O-])c1ccc(/C=C/S(=O)(=O)OCCCl)cc1 | 100% and 104% | Toxic | – | – |
| CCS(=O)(=O)OCCF | 106% and 111% | Toxic | -0.7 g and -0.6 g | – |
| Cc1cc(C)c(S(=O)(=O)OCCCl)c(C)c1 | 95% and 106% | Toxic | – | – |
| O=S(=O)(OCCCl)c1c(F)c(F)c(F)c(F)c1F | 110% and 100% | Toxic | – | – |
| O=C(CCl)NCCCl | 100% and 97% | Toxic | – | – |
| O=S(=O)(CCl)OCCCl | 214% and 201% and 175% and 131% and 120% | Toxic | – | – |
| CCOS(=O)(=O)CCl | 107% and 100% and 60% | – | – | – |
| C=CS(=O)(=O)OCCCl | 125% and 111% | Toxic | – | – |
| O=S(=O)(OCCCl)c1cc(Cl)c(Cl)cc1Cl | 90% and 114% and 105% | – | – | – |
| Cc1c(C)c(C)c(S(=O)(=O)OCCCl)c(C)c1C | 95% | – | -0.2 g | – |
| O=S(=O)(OCCCl)c1ccc(F)cc1 | 100% and 101% | – | – | – |
| O=S(=O)(CCl)NCCCl | 106% | – | – | – |
| O=[N+]([O-])c1ccc(CS(=O)(=O)OCCCl)cc1 | – | Toxic | – | – |
| O=S(=O)(OCCCl)c1c(Cl)c(Cl)c(Cl)c(Cl)c1Cl | 96% and 92% | Toxic | -3.2 g and -4.3 g and -1.6 g | T/C (P388 [9]): 92% |
| O=S(=O)(/C=C/c1ccccc1)OCCCl | 107% | – | -0.1 g | – |
